# Data taken from ChEMBL document CHEMBL1123263, “Alkylglycidic acids: potential new hypoglycemic agents” (J Med Chem, 1986).
# Calls of active or inactive are those of the source. The rule behind the calls is not given here.
# Experiments:
# [1] = system: Rattus norvegicus; assay: Minimum effective concentration by rat glucose tolerance test (po); type: functional; details: read-out: MED
# [2] = species: Rattus norvegicus; assay: In vitro inhibition of palmitate oxidation; type: functional
# Summary of the method: (§1)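 In vitro assay in rat hemidiaphragm muscle, using [1-¹⁴C]palmitic acid as the labeled substrate. Read-out was inhibition of oxidation of the labeled palmitate.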
# [3] = system: Rattus norvegicus; assay: Maximum lowering of blood glucose when 100 mg/kg of the drug administered orally was reported by rat glucose tolerance test; type: functional; details: route oral
# [4] = species: Rattus norvegicus; assay: Compound was tested in vitro for inhibition of palmitate oxidation; type: functional; details: for minimal effective concentration: Rattus norvegicus, read-out: MEC; summary of the method: as §1
# [5] = system: Rattus norvegicus; assay: Maximum lowering of blood glucose when 25 mg/kg of the drug administered orally was reported by rat glucose tolerance test; type: functional; details: route oral
# [6] = species: Rattus norvegicus; assay: Compound was tested in vitro for inhibition of palmitate oxidation; Inactive; type: functional; summary of the method: as §1
# [7] = species: Rattus norvegicus; assay: In vitro inhibition of palmitate oxidation; Inactive; type: functional; summary of the method: as §1
# [8] = system: Rattus norvegicus; assay: Maximum lowering of blood glucose when 100 mg/kg of the drug administered orally was reported by rat glucose tolerance test; Inactive; type: functional, organism-based; design: dose 100 mg/kg
# [9] = system: Rattus norvegicus; assay: Minimum effective concentration by rat glucose tolerance test (po); Inactive; type: functional, organism-based
# [10] = system: Rattus norvegicus; assay: Maximum lowering of blood glucose when 60 mg/kg of the drug administered orally was reported by rat glucose tolerance test; type: functional; details: route oral
# [11] = system: Rattus norvegicus; assay: Maximum lowering of blood glucose when 50 mg/kg of the drug administered orally was reported by rat glucose tolerance test; type: functional; details: route oral
# [12] = system: Rattus norvegicus; assay: Maximum lowering of blood glucose when 75 mg/kg of the drug administered orally was reported by rat glucose tolerance test; type: functional; details: route oral
IC50 ([2]; Rattus norvegicus) [µM],IC50 [7],Structure (SMILES),minimal effective dose [1] [mg/kg],Max lowering [3] [%],minimal effective concentration [4] [µM],MEC [6],other results
47,,CCCCCCCCCCCCCCC1(C(=O)OCCCC)CO1 (configuration not stated),1.5,40,10,,
16,,CCCCCCCCCCCCCCC1(C(=O)OCC(O)CO)CO1 (configuration not stated),5,,10,,Max lowering [5]: 31%
,,CCCCCCCCCCCCCCC1(C(=O)O)CO1 (configuration not stated) [PALMOXIRATE],5,53,0.1,,
,Not Active,CCCCCCCCCCCCCCC1(C(=O)NCCO)CO1 (configuration not stated),100,33,,inactive,
,Not Active,CCCCCCCCCCCCCCC1(CCC(=O)OC)CO1 (configuration not stated),,,,inactive,Max lowering [8]: inactive; MED [9]: inactive
,,CCCCCCCCCCCCCCC1(C(=O)[O-])CO1.[Na+] (configuration not stated),2.5,,,,IC50 [2]: 1 µM; MEC [4]: 0.2 µM; Max lowering [10]: 38%
,Not Active,CCCCCCCCCCC1(C(=O)OCC)OC1(C)C (configuration not stated),,,,inactive,Max lowering [8]: inactive; MED [9]: inactive
,,COC(=O)C1(CCCCCCCCCCc2ccccc2)CO1 (configuration not stated),10,,,,Max lowering [5]: 36%
,Not Active,CCCCCCCCCCCCCCC1(CO)CO1 (configuration not stated),,,,inactive,Max lowering [8]: inactive; MED [9]: inactive
,Not Active,COC(=O)C1(C)CO1 (configuration not stated),,,,inactive,Max lowering [8]: inactive; MED [9]: inactive
,Not Active,CCCCCCCCCCCCCCC1(C(=O)OC)OC1(C)C (configuration not stated),,,,inactive,Max lowering [8]: inactive; MED [9]: inactive
13,,CCCCCCCCCCCCCC1(C(=O)OC)CO1 (configuration not stated),5,37,1,,
,,CCCCCCCCCCCCCCCCCCC1(C(=O)OC)CO1 (configuration not stated),10,25,,inactive,
5,,CCCCCCCCCCC1(C(=O)OC)CO1 (configuration not stated),10,,0.5,,Max lowering [11]: 32%
,Not Active,CCCCCCCCCCCCCCC1(CC(C(=O)OC)C(=O)OC)CO1 (configuration not stated),,,,inactive,Max lowering [8]: inactive; MED [9]: inactive
100,,CCCCCCCCCCCCCCCCC1(C(=O)OC)CO1 (configuration not stated),25,16,10,,
7,,CCCCCCCCCCCC1(C(=O)OC)CO1 (configuration not stated),10,38,2.5,,
15,,CCCCCCCCCCCCC1(C(=O)OC)CO1 (configuration not stated),5,32,1,,
,Not Active,CCCCCCCCCCCCCCCCCCCCCCC1(C(=O)OC)CO1 (configuration not stated),10,17,,inactive,
2,,CCCCCCCCCCCCCCC1(C(=O)OC)CO1 (configuration not stated) [METHYL PALMOXIRATE],4,,0.1,,Max lowering [12]: 45%
,Not Active,CCCCCCCCCCCCCCC1(C(=O)OC)OC1C (configuration not stated),,,,inactive,Max lowering [8]: inactive; MED [9]: inactive
102,,CCCCCCC1(C(=O)OC)CO1 (configuration not stated),10,30,20,,
,Not Active,CCCCCCCCCCCCCCC1(C(=O)N(C)C)CO1 (configuration not stated),25,19,,inactive,
,Not Active,CCCCCCCCCCCCCCC1(C(N)=O)CO1 (configuration not stated),10,44,,inactive,
